# Test system: Fibroblast
# Assay: Multiplex assay against human fibroblast
# Type: toxicity, cell-based
# Method in brief: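 Hoechst33342, BioTracker Green Microtubule Cytoskeleton Dye, MitoTracker Red and Annexin V Alexa Fluor 680 were added to live cells at seeding, and imaging on a CQ1 microscope at 37°C and 5% CO2 followed compound addition. Gating by CellPathfinder machine learning separated cells into Hoechst high-intensity objects or normal cells, then normal cells into healthy, pyknosed or fragmented nuclei, then pyknosed cells into mitotic or apoptotic. Per cents of healthy-nucleus cells are reported for the tubulin, mitochondrial-mass and membrane-permeability phenotypes.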
# [1] = 12 h, 1 µM, compound concentration 1 uM, replicate 1
# [2] = 12 h, 1 µM, compound concentration 1 uM, replicate 2
# [3] = 12 h, 10 µM, compound concentration 10 uM, replicate 1
# [4] = 12 h, 10 µM, compound concentration 10 uM, replicate 2
# [5] = 24 h, 1 µM, compound concentration 1 uM, replicate 1
# [6] = 24 h, 1 µM, compound concentration 1 uM, replicate 2
# [7] = 24 h, 10 µM, compound concentration 10 uM, replicate 1
# [8] = 24 h, 10 µM, compound concentration 10 uM, replicate 2
# [9] = 48 h, 1 µM, compound concentration 1 uM, replicate 1
# [10] = 48 h, 1 µM, compound concentration 1 uM, replicate 2
# [11] = 48 h, 10 µM, compound concentration 10 uM, replicate 1
# [12] = 48 h, 10 µM, compound concentration 10 uM, replicate 2
smiles,measurement,setting,value
CC(C)COc1ccc(CNC(=O)N(Cc2ccc(F)cc2)C2CCN(C)CC2)cc1 [PIMAVANSERIN],Population Apoptotic (%),[1],65%
same,Population Fragmented Nuclei (%),[1],24%
same,Population Healthy Nuclei (%),[1],62%
same,Population Hoechst High Intensity Objects (%),[1],0%
same,Population Membrane Permeable-Phenotype (%),[1],0%
same,Population Mitochondria Different-Phenotype (%),[1],12%
same,Population Mitotic Cells (%),[1],34%
same,Population Normal (%),[1],100%
same,Population Pyknosed Nuclei (%),[1],12%
same,Population Tubulin-Different-Phenotype (%),[1],35%
same,Total Cell Count,[1],179
same,Population Apoptotic (%),[2],61%
same,Population Fragmented Nuclei (%),[2],40%
same,Population Healthy Nuclei (%),[2],42%
same,Population Hoechst High Intensity Objects (%),[2],1%
same,Population Membrane Permeable-Phenotype (%),[2],7%
same,Population Mitochondria Different-Phenotype (%),[2],4%
same,Population Mitotic Cells (%),[2],38%
same,Population Normal (%),[2],98%
same,Population Pyknosed Nuclei (%),[2],16%
same,Population Tubulin-Different-Phenotype (%),[2],82%
same,Total Cell Count,[2],160
same,Population Apoptotic (%),[3],56%
same,Population Fragmented Nuclei (%),[3],18%
same,Population Healthy Nuclei (%),[3],65%
same,Population Hoechst High Intensity Objects (%),[3],1%
same,Population Membrane Permeable-Phenotype (%),[3],0%
same,Population Mitochondria Different-Phenotype (%),[3],42%
same,Population Mitotic Cells (%),[3],43%
same,Population Normal (%),[3],98%
same,Population Pyknosed Nuclei (%),[3],16%
same,Population Tubulin-Different-Phenotype (%),[3],93%
same,Total Cell Count,[3],185
same,Population Apoptotic (%),[4],51%
same,Population Fragmented Nuclei (%),[4],31%
same,Population Healthy Nuclei (%),[4],42%
same,Population Hoechst High Intensity Objects (%),[4],4%
same,Population Membrane Permeable-Phenotype (%),[4],2%
same,Population Mitochondria Different-Phenotype (%),[4],32%
same,Population Mitotic Cells (%),[4],48%
same,Population Normal (%),[4],95%
same,Population Pyknosed Nuclei (%),[4],26%
same,Population Tubulin-Different-Phenotype (%),[4],81%
same,Population Apoptotic (%),[5],60%
same,Population Fragmented Nuclei (%),[5],21%
same,Population Healthy Nuclei (%),[5],65%
same,Population Hoechst High Intensity Objects (%),[5],2%
same,Population Membrane Permeable-Phenotype (%),[5],1%
same,Population Mitochondria Different-Phenotype (%),[5],5%
same,Population Mitotic Cells (%),[5],39%
same,Population Normal (%),[5],97%
same,Population Pyknosed Nuclei (%),[5],12%
same,Population Tubulin-Different-Phenotype (%),[5],47%
same,Total Cell Count,[5],186
same,Population Apoptotic (%),[6],52%
same,Population Fragmented Nuclei (%),[6],39%
same,Population Healthy Nuclei (%),[6],46%
same,Population Membrane Permeable-Phenotype (%),[6],4%
same,Population Mitochondria Different-Phenotype (%),[6],9%
same,Population Mitotic Cells (%),[6],47%
same,Population Pyknosed Nuclei (%),[6],13%
same,Population Tubulin-Different-Phenotype (%),[6],76%
same,Total Cell Count,[6],157
same,Population Apoptotic (%),[7],83%
same,Population Fragmented Nuclei (%),[7],13%
same,Population Healthy Nuclei (%),[7],67%
same,Population Hoechst High Intensity Objects (%),[7],4%
same,Population Membrane Permeable-Phenotype (%),[7],0%
same,Population Mitochondria Different-Phenotype (%),[7],41%
same,Population Mitotic Cells (%),[7],16%
same,Population Normal (%),[7],95%
same,Population Pyknosed Nuclei (%),[7],18%
same,Population Tubulin-Different-Phenotype (%),[7],92%
same,Total Cell Count,[7],170
same,Population Apoptotic (%),[8],69%
same,Population Fragmented Nuclei (%),[8],27%
same,Population Healthy Nuclei (%),[8],50%
same,Population Hoechst High Intensity Objects (%),[8],8%
same,Population Membrane Permeable-Phenotype (%),[8],3%
same,Population Mitochondria Different-Phenotype (%),[8],38%
same,Population Mitotic Cells (%),[8],30%
same,Population Normal (%),[8],91%
same,Population Pyknosed Nuclei (%),[8],21%
same,Population Tubulin-Different-Phenotype (%),[8],96%
same,Total Cell Count,[8],167
same,Population Apoptotic (%),[9],88%
same,Population Fragmented Nuclei (%),[9],27%
same,Population Healthy Nuclei (%),[9],62%
same,Population Hoechst High Intensity Objects (%),[9],3%
same,Population Membrane Permeable-Phenotype (%),[9],1%
same,Population Mitochondria Different-Phenotype (%),[9],3%
same,Population Mitotic Cells (%),[9],11%
same,Population Normal (%),[9],96%
same,Population Pyknosed Nuclei (%),[9],9%
same,Population Tubulin-Different-Phenotype (%),[9],45%
same,Total Cell Count,[9],204
same,Population Apoptotic (%),[10],52%
same,Population Fragmented Nuclei (%),[10],44%
same,Population Healthy Nuclei (%),[10],44%
same,Population Hoechst High Intensity Objects (%),[10],5%
same,Population Membrane Permeable-Phenotype (%),[10],4%
same,Population Mitochondria Different-Phenotype (%),[10],12%
same,Population Mitotic Cells (%),[10],47%
same,Population Normal (%),[10],94%
same,Population Pyknosed Nuclei (%),[10],10%
same,Population Tubulin-Different-Phenotype (%),[10],64%
same,Total Cell Count,[10],167
same,Population Apoptotic (%),[11],92%
same,Population Fragmented Nuclei (%),[11],15%
same,Population Healthy Nuclei (%),[11],67%
same,Population Hoechst High Intensity Objects (%),[11],12%
same,Population Membrane Permeable-Phenotype (%),[11],0%
same,Population Mitochondria Different-Phenotype (%),[11],44%
same,Population Mitotic Cells (%),[11],8%
same,Population Normal (%),[11],87%
same,Population Pyknosed Nuclei (%),[11],17%
same,Population Tubulin-Different-Phenotype (%),[11],91%
same,Total Cell Count,[11],163
same,Population Apoptotic (%),[12],75%
same,Population Fragmented Nuclei (%),[12],30%
same,Population Healthy Nuclei (%),[12],53%
same,Population Hoechst High Intensity Objects (%),[12],6%
same,Population Membrane Permeable-Phenotype (%),[12],3%
same,Population Mitochondria Different-Phenotype (%),[12],41%
same,Population Mitotic Cells (%),[12],25%
same,Population Normal (%),[12],93%
same,Population Pyknosed Nuclei (%),[12],16%
same,Population Tubulin-Different-Phenotype (%),[12],92%
same,Total Cell Count,[12],159
